Experimental data reported in publication PMC5008228 (Journal of Parkinson's Disease, 2016).
“And” between values parts separate entries of the source, which are not always exact repeats. Equal entries are not always repeated. “Also recorded” adds a separate entry of the source.

Assays:
[1] = test system: PDD or DLB participants; test: Safety and tolerability, adverse events; format: in vivo, human
[2] = test system: total tau; test: Neurodegenerative disease magnetic bead panel, total tau and p-tau181; format: in vivo, human
[3] = test system: Aβ42; test: Neurodegenerative disease magnetic bead panel, Aβ42; format: in vivo, human; details: 150 mg group
[4] = test system: Neuron Specific Enolase (NSE); test: Neurodegenerative disease magnetic bead panel, NSE; format: in vivo, human; details: 6 months
[5] = test system: α-synuclein; test: α-synuclein sandwich ELISA in CSF and plasma; format: in vivo, human; details: for Plasma α-synuclein vs baseline: 2 months
[6] = Nilotinib pharmacokinetics in plasma by mass spectrometry; format: in vivo; details: human, po, unbound Nilotinib; for AUC: Plasma AUC; for Cmax: Plasma Cmax
[7] = test system: Aβ40; test: Neurodegenerative disease magnetic bead panel, Aβ40; format: in vivo, human
[8] = test system: PDD or DLB participants; test: Laboratory blood chemistry; format: in vivo, human; details: 150 mg group
In short: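 PDD or DLB participants (n = 5 at 150 mg, n = 7 at 300 mg) took oral doses daily for 24 weeks. Blood chemistry (lipids, phosphate, bilirubin, electrolytes, lipase, α-amylase, ALT, AST) plus CBC with differential were drawn every two weeks for the first two months, then monthly. EKGs and physical/neurological exams were done at the same visits.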

[9] = test system: S100B; test: Neurodegenerative disease magnetic bead panel, S100B; format: in vivo, human
[10] = test system: PDD or DLB participants; test: Scales for Outcomes in Parkinson's disease-Cognition; format: in vivo, human; details: for SCOPA-Cog (**/43) score: individual participants; for Average increase in SCOPA-Cog: six months compared to baseline
[11] = test system: PDD or DLB participants; test: Unified Parkinson's Disease Rating Scale; format: in vivo, human; details: 150 mg oral daily; for UPDRS-III score, AVG: group AVG (Screening AVG 37.8); for UPDRS-I-IV score / UPDRS-III score: individual participants; for UPDRS-I-IV score, AVG: group AVG (Screening AVG 72.60)

## Cc1cn(-c2cc(NC(=O)c3ccc(C)c(Nc4nccc(-c5cccnc5)n4)c3)cc(C(F)(F)F)c2)cn1 [Nilotinib]
[1]; 150 mg group, n = 5
  Serious adverse events (one participant each): hospitalized with pneumonia and UTI
[1]; 300 mg group, n = 7
  Serious adverse events (one participant each): withdrawn at week 4 and diagnosed with myocardial infarct and left bundle block; also recorded: hospitalized with urinary tract infection (UTI)
[1]; once daily oral 150 mg or 300 mg, subjects with PDD or DLB
  Safety and tolerability: may be safe and tolerated
[2]; 150 mg group, 2 months
  CSF total tau vs baseline: significantly reduced
[2]; 300 mg group, 6 months
  CSF total tau vs baseline: significantly reduced
[3]
  CSF Aβ42: No changes
[4]; 150 mg group
  CSF NSE level vs baseline: significantly reduced
[4]; 300 mg group
  CSF NSE level vs baseline: significantly reduced
[5]; 150 mg group
  Plasma α-synuclein at 6 months compared to 2 months: significantly higher
  Plasma α-synuclein vs baseline: slightly reduced
[5]; 150 mg group, 2 and 6 months
  CSF α-synuclein vs baseline: slightly reduced
[5]; 150 mg group, t-test
  CSF α-synuclein at 2 months compared to 6 months: significantly (t-test) lower
[5]; 300 mg group
  Plasma α-synuclein vs baseline: significantly reduced
[5]; 300 mg group, 6 months
  Plasma α-synuclein: returned to baseline
[5]; 300 mg group, between baseline, 2 and 6 months
  CSF α-synuclein: unaltered
[6]; 150 mg, 150 mg oral
  AUC: 157 ng·h/mL
  Cmax: 55 nM
[6]; 300 mg, 300 mg oral
  AUC: 232 ng·h/mL
  Cmax: 86 nM
[7]; 150 mg group
  CSF Aβ40: No changes
[7]; 300 mg group, 6 months
  CSF Aβ40 vs baseline: significantly reduced
[8]
  AEs below normal range of alanine aminotransferase (ALT) level (<100%): three
[9]; 150 mg group
  CSF S100B level: gradually reduced
[9]; 300 mg group
  CSF S100B level: gradually reduced
[10]; 150 mg oral daily, Week-8, group AVG (Screening AVG 9.4)
  SCOPA-Cog (**/43) score, AVG: 10
[10]; 150 mg oral daily, Week-8
  SCOPA-Cog (**/43) score: 5 and 0 and 4 and 23 and 18
[10]; 150 mg oral daily, Week-20, group AVG (Screening AVG 9.4)
  SCOPA-Cog (**/43) score, AVG: 9.6
[10]; 150 mg oral daily, Week-20
  SCOPA-Cog (**/43) score: 3 and 1 and 0 and 26 and 18
[10]; 150 mg oral daily, Week-24, group AVG (Screening AVG 9.4)
  SCOPA-Cog (**/43) score, AVG: 11.25
[10]; 150 mg oral daily, Week-24
  SCOPA-Cog (**/43) score: 4 and 0 and 23 and 18
[10]; 150 mg oral daily
  Average increase in SCOPA-Cog: 1.85 points
[10]; 300 mg oral daily, Week-8, group AVG (Screening AVG 10.33)
  SCOPA-Cog (**/43) score, AVG: 12.17
[10]; 300 mg oral daily, Week-8
  SCOPA-Cog (**/43) score: 22 and 30 and 11 and 9 and 0 and 1
[10]; 300 mg oral daily, Week-20, group AVG (Screening AVG 10.33)
  SCOPA-Cog (**/43) score, AVG: 13.3
[10]; 300 mg oral daily, Week-20
  SCOPA-Cog (**/43) score: 21 and 30 and 19 and 10 and 0
[10]; 300 mg oral daily, Week-24, group AVG (Screening AVG 10.33)
  SCOPA-Cog (**/43) score, AVG: 12.33
[10]; 300 mg oral daily, Week-24
  SCOPA-Cog (**/43) score: 22 and 31 and 10 and 0 and 1
[10]; 300 mg oral daily
  Average increase in SCOPA-Cog: 2 points
[11]; Week-4
  UPDRS-III score, AVG: 29.4
  UPDRS-I-IV score: 54 and 103 and 43 and 71 and 50
  UPDRS-III score: 29 and 55 and 33 and 26
[11]; Week-8
  UPDRS-III score, AVG: 35.6
  UPDRS-I-IV score, AVG: 69.00
  UPDRS-I-IV score: 57 and 76 and 63 and 45
  UPDRS-III score: 32 and 56 and 39 and 28 and 23
[11]; Week-12
  UPDRS-III score, AVG: 36.6
  UPDRS-I-IV score, AVG: 69.40
  UPDRS-I-IV score: 56 and 107 and 77 and 60 and 47
  UPDRS-III score: 32 and 59 and 40 and 30 and 22
[11]; Week-16
  UPDRS-III score, AVG: 38
  UPDRS-I-IV score, AVG: 70.20
  UPDRS-I-IV score: 58 and 107 and 80 and 63 and 43
  UPDRS-III score: 33 and 59 and 43 and 22
[11]; Week-20
  UPDRS-III score, AVG: 36.2
  UPDRS-I-IV score, AVG: 67.80
  UPDRS-I-IV score: 53 and 83 and 57 and 38
  UPDRS-III score: 29 and 60 and 42 and 31 and 19
[11]; Week-24
  UPDRS-III score, AVG: 34.4
